hK5 inh – human KLK5 protease inhibitors, primary screen, biochemical, 1536-well; Kallikrein-5 (Homo sapiens), Q9Y337; recombinant hK5, fluorogenic AMC substrate cleavage; inhibition, % at 5 µM; actives 0.59% (n = 210,000); AID 873, 2007;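 active means inhibition of 40% or more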;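 further: 0% = enzyme controls without compound and 100% = no-enzyme blanks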
Target sequence (Q9Y337 67-293 limits assumed): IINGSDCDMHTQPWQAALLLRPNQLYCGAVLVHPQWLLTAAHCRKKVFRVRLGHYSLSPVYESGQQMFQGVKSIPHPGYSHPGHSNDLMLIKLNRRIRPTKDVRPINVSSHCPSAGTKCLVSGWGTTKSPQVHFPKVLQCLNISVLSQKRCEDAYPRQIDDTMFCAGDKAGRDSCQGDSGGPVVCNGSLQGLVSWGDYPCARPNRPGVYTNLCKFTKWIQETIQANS
FXIIa inh 1536 – human FXIIa protease inhibitors, primary screen, biochemical, 1536-well; actives 0.3% (n = 220,000); Coagulation factor XII (Homo sapiens), P00748; purified FXIIa, Boc-QGR-AMC fluorogenic substrate, 2 h; AID 800, 2007; inhibition, % at 5 µM; in the data active means inhibition above about 40%;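 further: 0% = enzyme with no compound and 100% = blank without enzyme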
Calpain2 inh – inhibitors of pig calpain II, primary screen, biochemical, fluorogenic peptide substrate, 1536-well; purified calpain II, 30 min; inhibition, % at 16 µM; actives 0.37% (n = 220,000);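 active means inhibition above about 50%, limit read from the data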
thrombin 1536 – human alpha-thrombin inhibitors, primary screen, counter-screen for coagulation protease inhibitor project, biochemical, 1536-well, fluorogenic AMC substrate | Prothrombin (Homo sapiens), P00734 | Boc-VPR-AMC fluorogenic substrate cleavage | inhibition, % at 5 µM | actives 0.26% (n = 220,000) | AID 1046, 2008;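 active means inhibition at or above 40%; inactive means inhibition below 40%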;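 further: 0% = enzyme with no compound and 100% = wells without enzyme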
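Material: human alpha-thrombin protein; Also added: Boc-VPR-AMC substrate, 15 µM final; Timing: enzyme reaction carried out at room temperature; Signal: fluorescence, ex 355 nm, em 460 nm; Measure: % inhibition of thrombin; Controls: enzyme without compound as high, wells lacking enzyme as low.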
Furin inh – human furin inhibitors, primary screen, biochemical, fluorescence intensity | P09958 | purified furin, fluorogenic substrate cleavage | inhibition, % at 20 µM or 30 µM | actives 0.061% (n = 220,000) | AID 463115, 2010; in the data active means inhibition above about 25%
FXIa inh – human FXIa protease inhibitors, primary screen, biochemical, 1536-well | purified FXIa, Boc-Glu-Ala-Arg-AMC fluorogenic substrate | AID 798, 2007 | inhibition, % at 5 µM | actives 0.14% (n = 220,000) | Coagulation factor XI (Homo sapiens), P03951;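 active means inhibition of at least 40%; inactive means inhibition below 40%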;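 further: fluorescence of freed AMC excited at 355 nm; 0% = enzyme without compound and 100% = no enzyme blank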
* marks the source's active call; other numbers are inactive results; i = inactive; x = not tested or not shown. A selection: hits, their analogues and other compounds. The true share with any hit is near 1.4%.

SMILES	hK5 inh	FXIIa inh 1536	Calpain2 inh	thrombin 1536	Furin inh	FXIa inh
CCn1cc(C(=O)NCc2ccco2)c(=O)c2cc(S(=O)(=O)N3CCCCCC3)ccc21	-4	16	36	41*	3	-2
NC(=O)CCS(=O)(=O)CCN1CCCCC1	7	17	-6	3	-15	6
CCOc1ccc(NS(=O)(=O)c2ccc(NC(=S)NC(=O)C(C)C)cc2)cc1	52*	15	35	7	-6	1
CC1CCc2c(sc(NC(=O)COC(=O)C3CCCO3)c2C#N)C1 (stereo unspecified)	24	24	22	45*	-9	26
CN(C)CCNC(=O)c1cccc(S(=O)(=O)Nc2ccc(F)cc2)c1	-9	3	-8	-12	-11	-4
O=c1oc(-c2ccco2)nc2ccccc12	44*	6	9	8	-11	22
COc1ccc(-c2c[n+]3c4n2CCCCC4=C(c2ccccc2)C3)cc1	-143	-2	i	58*	-113	-3
CC(=O)c1ccc2c(c1)N(C)c1ccccc1S2	41*	21	41	17	-5	16
COc1cccc(N2CCN(C3CC(=O)N(c4ccc(F)c(Cl)c4)C3=O)CC2)c1 (stereo unspecified)	44*	-3	3	0	-24	-4
Cc1c(Cl)cnc(NC(=O)COC(=O)c2ccc3c(c2)OCO3)c1Cl	41*	13	4	27	-7	10
c1ccc(Cc2nnc(N3CCCCC3)c3ccccc23)cc1	-7	5	-9	-12	-14	-3
CCC1=C(OC(=O)N(CC)CC)N2C(=O)OC(=NCCc3c[nH]c4ccccc34)[C@]2(Cc2ccccc2)[C@H]2C1=CC[C@H]1C(=O)N(c3ccccc3)C(=O)[C@H]12	1	5	-61	-1	-29	2
COc1cccc(C(=O)N2c3ccccc3Sc3ccccc32)c1	-5	4	52*	-5	-16	-7
C=CCSc1nc2c(cnn2-c2ccc(C)c(C)c2)c(=O)[nH]1	-1	15	-18	-1	-14	6
Cc1ccc(-c2c(C)sc(NC(=O)C3C4CCC(O4)C3C(=O)O)c2C(=O)OC(C)C)cc1 (stereo unspecified)	107*	-3	-29	3	-15	-7
Brc1ccc(CN2C3=NCCCN3c3ccccc32)cc1	-4	2	-14	-3	-29	5
O=c1cc(N2CCCCC2)c(-c2ccccc2)nn1Cc1ccccc1	-1	5	15	-5	10	-6
COC(Cn1c(C)c(C(C)=O)c(C(C)=O)c1C)OC	1	48*	22	2	-14	24
CCN(CC)c1ccc(N2C(=O)C3CCCCC3C2=O)cc1[N+](=O)[O-] (stereo unspecified)	-20	11	26	0	-12	0
Cn1c(SCC(N)=O)nnc1-c1ccccc1	-15	-4	3	-7	-23	-22
CCOC(=O)c1sc2cc([N+](=O)[O-])cc(SCC(=O)OC)c2c1N	68*	31	-16	29	-2	11
CC1C2CC(C(CN(C)C)/C2=N/O)C1(C)C (stereo unspecified)	-17	6	-12	-1	-5	1
Cc1ccc(OCc2n[nH]c(=S)n2N)cc1C	1	9	-25	101*	-36	-2
Cc1nn(C(C)C(=O)NCC2CCCO2)c(=O)c2cc3occc3n12 (stereo unspecified)	43*	3	1	11	-19	7
COc1ccc(C(=O)NCC(=O)N/N=C/C(C)=C/c2ccco2)cc1OC	-7	15	4	0	3	11
Cc1ccc(Cn2ncc3c(N4CCN(C)CC4)ncnc32)cc1	-3	4	-21	-4	-36	-2
CCN(CCNC(=O)C1CC(=O)N(CCc2ccccc2)C1)c1ccccc1 (stereo unspecified)	6	7	17	-4	-18	-29
CC1(C)CC(=O)C(C=Nc2ccncc2)=C(O)C1	x	x	x	x	-8	x

Assay outcomes: PubChem, several laboratories
